Shown are actives, neighbours in structure and some others; about 3.4% of the full set was active somewhere.
DTT redox prof: compounds producing H2O2 with reducing agent – biochemical, NIH compound library profiling, artefact control for MLSCN library redox annotation, primary screen. DTT-dependent redox cycling H2O2, phenol red/HRP absorbance; 100% = 100 µM peroxide control, 0% = buffer. activation, % at 10 µM. 200,000 tested, 0.03% active. AID 878, 2007;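 active means activation of at least 50% relative to the plate's high and low controls in the primary single-dose screen; inactive means activation below 50%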;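 further: compound incubated with DTT at 0.8 mM final as the reducing agent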
PKD1 kinase inh: inhibitors of human PKD1 kinase, biochemical, fluorescence polarization; Serine/threonine-protein kinase D1 (Homo sapiens), Q15139; PKD1 kinase fluorescence polarization assay; inhibition, % (test concentration not listed); 200,000 tested, 0.056% active; AID 797, 2007; in the data active means inhibition above about 50%
Mdm2 ligase inh: MDM2-luciferase reporter signal enhancers, primary screen, MDM2 E3 ligase inhibitor project, cell-based, luminescence, 1536-well | cell-based MDM2 ubiquitination luciferase reporter, 2 h; 0 = plate control, 100 = twice control, blank-subtracted | signal enhancement, % at 5 µM | 210,000 tested, 0.11% active | AID 1230, 2008;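 active means signal enhancement of 30% or more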;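 further: luminescence tracks abundance of the self-degrading MDM2-luciferase fusion protein; higher signal means inhibition of MDM2 E3 ligase activity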
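Material: stable MDM2–luciferase fusion reporter cells / Quantity: 2000 cells/well / Dosing: single 5 µM compound dose, 0.2% final DMSO / Buffer or medium: DMEM / Schedule: 4 h cell settling then 2 h compound exposure, 37 °C / Detection: luminescence with SteadyLite reagent, 15 min at room temperature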
ROMK primary: ROMK potassium channel modulators, primary screen, cell-based, thallium flux, MLSMR library; ATP-sensitive inward rectifier potassium channel 1 (Homo sapiens), P48048; Tet-inducible ROMK, thallium flux fluorescence; actives lie on both sides; B-score at 10 µM; 130,000 tested, 2% active; AID 1918, 2009;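 active means signal ratio slope over the read window, or its plate-corrected B-score, at least 3 SD from the plate mean, either direction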;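 further: B-score of the F/F0 ratio slope over 7 to 12 s after thallium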
Target sequence (P48048 whole entry, looked up): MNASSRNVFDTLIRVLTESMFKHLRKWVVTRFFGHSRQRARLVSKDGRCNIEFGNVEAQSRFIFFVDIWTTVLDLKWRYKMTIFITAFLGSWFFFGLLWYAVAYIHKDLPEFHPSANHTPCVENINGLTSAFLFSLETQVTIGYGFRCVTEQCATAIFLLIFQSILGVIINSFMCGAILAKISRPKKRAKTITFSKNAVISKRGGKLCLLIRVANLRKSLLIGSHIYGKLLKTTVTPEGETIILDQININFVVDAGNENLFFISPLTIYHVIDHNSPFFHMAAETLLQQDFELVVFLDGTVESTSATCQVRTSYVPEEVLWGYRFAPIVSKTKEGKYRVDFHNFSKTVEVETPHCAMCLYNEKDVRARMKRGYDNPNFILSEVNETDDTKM
p97 inhibitor: inhibitors of human p97 ATPase, primary screen, biochemical; Transitional endoplasmic reticulum ATPase (Homo sapiens), P55072; recombinant p97 ATPase, Kinase-Glo ATP luminescence, 3 h; inhibition, % at 8 µM; 220,000 tested, 0.42% active; AID 1481, 2009; in the data active means inhibition above about 15%;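 further: 0% = DMSO vehicle and 100% = wells lacking enzyme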
Cl transport mod: KCC2 cotransporter modulators, thallium flux, primary screen, cell-based, HEK293 KCC2, FluoZin-2 fluorescence, MLSMR; AID 1456, 2008; Solute carrier family 12 member 5 (Homo sapiens), Q9H2X9; KCC2 cells, thallium flux FluoZin-2 fluorescence; 190,000 tested, 2.2% active; B-score of Tl+ flux slope (higher = more flux/activation; lower = inhibition) at 10 µM;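 active means thallium flux slope and its plate-corrected score both differing from the plate sample mean at a set confidence after two filtering rounds, in either direction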;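 further: slope of fluorescence scaled to starting intensity during 10 to 20 s after thallium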
KCC2 sec1: KCC2 modulators in sodium-free buffer, confirmation, cell-based, HEK293 KCC2, thallium flux, secondary assay | AID 1713, 2009 | 3,700 tested, 15% active | normalised thallium flux (F/F0 slope) at 10 µM | shares compounds with Cl transport mod | FluoZin2 fluorescence; hits give high values;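 active means thallium flux slope above the same plate's solvent-only control mean plus 3 SD; inconclusive means the two replicate wells disagree; inactive means no significant difference from solvent-only control wells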
KCC2 bumet counter: thallium flux persisting under bumetanide in KCC2 cells, confirmation, counter-screen for KCC2 modulator project, cell-based, HEK293 KCC2, FluoZin2, secondary assay 3. shares compounds with Cl transport mod. AID 1714, 2009. normalized thallium flux at 10 µM. 3,700 tested, 49% active. HEK293-KCC2 + bumetanide/ouabain; hits give high values;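 active means thallium entry rate above the same plate's blocked-transporter control wells by more than 3 SD; inconclusive means the two repeat wells disagree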;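 further: raw slope of fluorescence over initial fluorescence between 10 and 20 s after thallium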
KCC2 sec2: KCC2 modulators without ouabain present, confirmation, cell-based, HEK293 KCC2, thallium flux, FluoZin2, secondary assay 2; shares compounds with Cl transport mod; thallium flux FluoZin2 fluorescence; actives lie on both sides; F/F0 rise rate, 10–20 s post-thallium; normalized thallium flux at 10 µM; 3,700 tested, 23% active;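 active means thallium flux slope more than 3 SD above or below the plate's solvent-only control mean, mostly below; inconclusive means the two repeat wells disagreed; inactive means no significant shift from solvent-only controls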;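 further: raw slope with 0.1% DMSO as baseline and bumetanide as block control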
HEK293 Tl flux: thallium flux modulation in parental HEK cells, confirmation, counter-screen for KCC2 modulator project, cell-based, counterscreen 1; shares compounds with Cl transport mod; HEK293 parental cells, thallium flux FluoZin2, ouabain; baseline-ratio fluorescence slope, 10–20 s after thallium; thallium flux rate (normalised fluorescence) at 10 µM; 3,700 tested, 46% active; AID 1716, 2009;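 active means thallium flux rate significantly above the same plate's solvent-only control wells, beyond their mean plus 3 SD; inconclusive means the two replicate wells gave conflicting results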
KCC2 retest ouab: KCC2 inhibitors and activators, ouabain retest, confirmation, HEK-KCC2 cells. shares compounds with Cl transport mod. HEK293-KCC2, thallium flux FluoZin2 fluorescence; bidirectional: low = inhibitor, high = activator. raw Tl+ flux slope (below DMSO = inhibition, above = activation) at 10 µM. 3,700 tested, 48% active;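 active means thallium flux slope beyond 3 SD from same-plate DMSO control mean in most replicates, usually higher, sometimes lower; inconclusive means repeat tests gave conflicting results; inactive means no significant difference from controls in most replicates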;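 further: slope of initial-normalized fluorescence between seconds 10 and 20 after thallium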
HEK293 Tl flux2: native HEK Tl+ uptake effects, second counter-screen – HEK cells, counterscreen 2, counter-screen for KCC2 modulator project, confirmation. 3,700 tested, 33% active. thallium flux slope at 10 µM. shares compounds with Cl transport mod. HEK293 parental, thallium flux FluoZin-2 fluorescence slope;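 active means thallium flux slope above the same plate's solvent-control mean plus 3 SD in both duplicate wells; inconclusive means duplicate wells that disagreed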;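 further: run without ouabain in cells lacking the KCC2 cotransporter; slope of fluorescence scaled to its starting value between 10 and 20 s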
* marks the source's active call; other numbers are inactive results; ? = inconclusive; . = not tested or not shown.

SMILES	DTT redox prof	PKD1 kinase inh	Mdm2 ligase inh	ROMK primary	p97 inhibitor	Cl transport mod	KCC2 sec1	KCC2 bumet counter	KCC2 sec2	HEK293 Tl flux	KCC2 retest ouab	HEK293 Tl flux2
CC12CCC(=O)N1c1c(sc3nc(N4CCOCC4)c4c(c13)CCCC4)C(=O)N2 (centres undefined)	-0.2	-5.1	10.4	.	2.5	-1.83	.	.	.	.	.	.
Cc1cc2ccccn2c1C(=O)c1nc(N2CCOCC2)ncc1Cl	-0.6	0.0	-17.7	.	0.2	-3.77*	0.00734	?	0.0256*	0.00739	0.0173*	0.00983
CCOc1ccc(Nc2n[nH]c(=S)s2)cc1	0.3	4.2	-14.4	.	4.0	-5.29*	?	0.00531	0.0196*	0.00832	?	0.0115
CSc1ccccc1NC(=O)c1cc(C(C)C)on1	0.1	-4.7	1.0	-0.166	-0.1	.	0.00809	0.00421	0.0282	0.00734	0.0174	0.00994
CC(=O)NCCC(=O)N1CCCC(CNC(=O)c2ccc(-c3ccccc3)cc2)C1 (centres undefined)	0.3	1.9	-8.1	1.08	1.2	-4.5*	0.00775	0.00531	?	0.00596	0.0133*	0.00908
Cc1cc(-c2n[nH]c(=S)n2/N=C/c2cccc(O)c2)n[nH]1	.	.	-12.5	.	0.3	-0.0745	.	.	.	.	.	.
Cc1ccccc1CS(=O)(=O)Cc1ccc(C(=O)N2CCOCC2)o1	-3.0	-8.5	-2.5	.	-2.1	0.489	.	.	.	.	.	.
O=C(Nc1cccc(F)c1)C1CCN(C(=O)c2ccc(Cl)cc2)CC1	-0.2	1.9	-6.9	-1.07	-4.9	-0.779	.	.	.	.	.	.
CC1CC(NC2=NCCS2)CC(C)(C)C1 (centres undefined)	.	.	-5.5	.	6.7	-0.0785	.	.	.	.	.	.
C=CCn1c(SCc2ccc(C(=O)O)cc2)nc2sc(C)c(C)c2c1=O	.	.	-11.3	.	6.9	46.3*	0.0212*	0.0533*	?	0.0348*	0.0498*	0.014*
O=C(CSc1nnc(-c2ccc(F)cc2)o1)N1CCN(C(=O)c2ccco2)CC1	2.7	-5.0	-7.2	.	5.2	-4.43*	0.00794	0.00657	0.0299*	0.00447	0.0175*	0.0118
COCCCNCCCCOc1ccccc1-c1ccccc1	-0.2	-8.3	-6.9	-1.12	2.3	-0.0454	.	.	.	.	.	.

Screens from PubChem BioAssay.
